TRPC6 act: mouse TRPC6 channel activators, primary screen, cell-based, HEK293, membrane potential dye | HEK293-TRPC6 membrane potential dye fluorescence; active compounds read high | B-score at 10 µM | hit rate 0.13% among 310,000 | AID 2550, 2010 | Short transient receptor potential channel 6 (Mus musculus), Q61143;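 active means B-score of the integrated fluorescence ratio above library mean plus 3 SD, and starting fluorescence ratio within library mean plus 5 SD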;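 further: higher score means more depolarization so channel activation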
Target sequence (Q61143 whole entry, looked up): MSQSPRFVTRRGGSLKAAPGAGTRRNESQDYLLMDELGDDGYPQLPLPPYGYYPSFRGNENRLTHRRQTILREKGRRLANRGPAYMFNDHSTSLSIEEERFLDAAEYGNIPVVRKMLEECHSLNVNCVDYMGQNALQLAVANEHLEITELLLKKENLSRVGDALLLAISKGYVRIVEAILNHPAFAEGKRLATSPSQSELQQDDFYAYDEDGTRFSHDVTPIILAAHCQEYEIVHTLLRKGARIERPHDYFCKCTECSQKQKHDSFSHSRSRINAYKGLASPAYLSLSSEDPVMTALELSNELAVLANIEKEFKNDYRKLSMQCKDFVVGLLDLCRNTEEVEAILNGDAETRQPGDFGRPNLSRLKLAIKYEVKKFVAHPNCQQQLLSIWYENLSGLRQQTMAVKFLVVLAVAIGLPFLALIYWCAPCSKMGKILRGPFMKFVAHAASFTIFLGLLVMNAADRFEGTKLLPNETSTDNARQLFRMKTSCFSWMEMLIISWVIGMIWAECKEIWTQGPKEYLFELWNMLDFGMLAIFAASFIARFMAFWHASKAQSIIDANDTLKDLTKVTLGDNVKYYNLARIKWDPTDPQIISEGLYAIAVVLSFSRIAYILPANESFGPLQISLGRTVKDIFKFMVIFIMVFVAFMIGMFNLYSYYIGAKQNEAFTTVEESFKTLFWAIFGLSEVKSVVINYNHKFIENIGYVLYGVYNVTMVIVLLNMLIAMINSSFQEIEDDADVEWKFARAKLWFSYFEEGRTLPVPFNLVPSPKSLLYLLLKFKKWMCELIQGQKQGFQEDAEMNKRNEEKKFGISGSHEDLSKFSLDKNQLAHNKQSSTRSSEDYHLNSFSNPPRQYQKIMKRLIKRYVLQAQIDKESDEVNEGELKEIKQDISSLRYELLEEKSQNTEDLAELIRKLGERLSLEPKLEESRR
TRPC6 inh: mouse TRPC6 channel inhibitors, primary screen, cell-based, HEK293, membrane potential dye | Short transient receptor potential channel 6 (Mus musculus), Q61143 | ACh-evoked depolarization; active compounds read low | B-score at 10 µM | hit rate 1.1% among 310,000 | AID 2553, 2010;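 active means B-score under library mean minus 3 SD, initial fluorescence not abnormally high, positive integrated signal ratio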;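 further: B-score derived from integrated fluorescence ratio over the kinetic read; more negative B-score means stronger inhibition of depolarization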
TRPC4 agonist: activators of mouse TRPC4 channel, primary screen, Fluo4 calcium, HEK293 TRPC4beta/mu-opioid cells | Fluo4 calcium fluorescence; active compounds read high | hit rate 0.49% among 310,000 | B-score at 10 µM | AID 2237, 2010;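 active means B-score above 5 SD of library B-scores, and initial fluorescence ratio not above library mean plus 5 SD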;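 further: positive B-score marks a calcium rise read as TRPC4 activation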
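Material: HEK293 stable line with TRPC4beta plus mu-opioid receptor; technique: Fluo4 calcium-sensitive dye fluorescence, kinetic, 1 Hz baseline; timing: Fluo4 dye loading 45 min at room temperature, 110 s recording; controls: assay buffer as low control, maximal DAMGO as high control; read-out: integrated baseline-normalised fluorescence ratio, converted to per-well B score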
TRPC4 potent: positive allosteric modulators of TRPC4, primary screen, cell-based, mouse TRPC4beta, HEK293 mu-opioid, Fluo-4 calcium. Short transient receptor potential channel 4 (Mus musculus), Q9QUQ5. DAMGO EC20, Fluo-4 Ca2+ flux; active compounds read high. B-score at 10 µM. hit rate 0.42% among 310,000. AID 2227, 2009;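 active means B-score of calcium response area above 5 SD of library B-scores, with initial fluorescence ratio within 5 SD of library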
TRPC4 inh: inhibitors of mouse TRPC4 channel, primary screen, Fluo4 calcium, HEK293 TRPC4beta/mu-opioid cells; hit rate 0.39% among 300,000; B-score at 10 µM; DAMGO-evoked Fluo4 calcium flux; active compounds read low;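 active means B-score over 3 SD under the library average, no early fluorescence shift, positive overall ratio signal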
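Assay system: Stable TRPC4beta/mu-opioid receptor HEK293 cells | Reagent: DAMGO in two steps, submaximal then maximal | Compound dosing: Single concentration per test compound | Signal: Fluo4 Ca2+ flux fluorescence | Evaluation: Per-well B score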
TRPC4 sel inh 2: mouse TRPC4 off-target activity of TRPC6 inhibitors, second screen; shares compounds with TRPC6 inh; HEK293 TRPC4/MOR, membrane potential dye fluorescence; channel activated by saturating DAMGO dose; inhibition, % at 10 µM; hit rate 42% among 920;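 active means compounds whose fluorescence signal differed from control wells by over 3 SD, either direction, in both duplicate plates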
TRPC4 spec: mouse TRPC4 modulation by TRPC6 hits, confirmation, selectivity assay for TRPC6 inhibitor project, cell-based, HEK293 TRPC4/mu-opioid, membrane potential dye; hit rate 61% among 920; activity change, negative = inhibition, % at 10 µM; membrane potential fluorescence; AID 2777, 2010; shares compounds with TRPC6 inh;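 active means rise or fall in signal beyond 3 SD of buffer-only wells in both replicate plates, either sign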;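 further: integrated kinetic ratio of fluorescence range over baseline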
HEK293 MPD ctr 2-1: nonspecific membrane potential effects, parental HEK293, confirmation, counter-screen for TRPC6 inhibitor project, cell-based, second counter screen; shares compounds with TRPC6 inh; signal change vs control, % at 10 µM; hit rate 31% among 920; AID 2779, 2010; parental HEK293 membrane potential dye fluorescence; maximal acetylcholine challenge after compound addition;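 active means membrane potential signal moving either way by over 3 SD of the maximum-effect control, in both duplicate plates, meaning non-specific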
HEK293 MPD ctr-1: membrane potential modulation in parental HEK293, confirmation, counter-screen for TRPC6 inhibitor project, cell-based; parental HEK293 membrane potential dye fluorescence; hit rate 60% among 920; shares compounds with TRPC6 inh; membrane potential signal change, % at 10 µM;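 active means membrane potential signal shifting up or down by more than 3 SD of buffer-only wells, on both duplicate plates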
HEK293 MPD ctr-2: parental HEK293 membrane potential modulation, confirmation, counter-screen for TRPC6 modulator project, cell-based; membrane potential signal change, % at 10 µM; hit rate 51% among 2,400; shares compounds with TRPC6 inh; membrane potential dye fluorescence;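 active means membrane potential signal moves up or down beyond 5 SD from buffer-only wells, on both duplicate plates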
HEK293 MPD ctr 2-2: second counter-screen for TRPC6 modulators: effect in parental HEK293 cells | inhibition, % at 10 µM | shares compounds with TRPC6 inh | AID 488926 | membrane potential dye fluorescence; after compound, maximal acetylcholine stimulation | hit rate 14% among 2,400;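 active means membrane potential signal drops by more than 5 SD from the mean control signal, in both duplicate plates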
TRPC4 ctr mod: TRPC4 modulation by TRPC6 hit compounds, confirmation, selectivity assay for TRPC6 modulator project, cell-based, HEK293 TRPC4/mu-opioid, membrane potential dye, mouse. shares compounds with TRPC6 inh. membrane potential fluorescence. percent change from control (negative = decrease, positive = increase), % at 10 µM. hit rate 69% among 2,400. AID 488927, 2010;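 active means membrane potential signal moved up or down beyond 5 SD of buffer control wells, in both duplicate plates, actives on both sides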
TRPC4/MOR inh 2: mouse TRPC4 off-target activity of TRPC6 modulators, second screen; HEK293 TRPC4/mu-opioid, membrane potential dye fluorescence; stimulated with maximal-effect DAMGO; shares compounds with TRPC6 inh; hit rate 55% among 2,400; AID 488928; inhibition, % at 10 µM;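 active means drop in membrane potential signal beyond 5 SD of the control wells in both duplicate plates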;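 further: TRPC4 counter screen for TRPC6 hits run under conditions tuned for TRPC6 not TRPC4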
TRPC6 block conf: mouse TRPC6 channel inhibitors, confirmation, HEK293 cells, membrane potential dye, duplicate | shares compounds with TRPC6 inh | hit rate 43% among 3,300 | ACh-evoked depolarization | inhibition, % at 10 µM;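 active means fluorescence ratio falls more than 5 SD below the full-stimulation control mean, in both duplicate runs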;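 further: integrated fluorescence ratio of peak minus minimum over baseline after agonist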
TRPC6 act confirm: mouse TRPC6 channel activators, confirmation, HEK293 cells, membrane potential dye, duplicate; shares compounds with TRPC6 inh; HEK293-TRPC6 membrane potential dye fluorescence, FDSS; activation, % at 10 µM; hit rate 11% among 2,800; AID 488961, 2010;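 active means ratio signal rise beyond 5 SD above unstimulated control wells' mean, seen in both duplicate runs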
Large screens that a line does not name were inactive (follow-up assays come after a bar, where shown). Most compounds without a hit are left out; they make up all but 2.3% or so of the library.

N=c1sccn1CC(=O)Nc1cc(Cl)ccc1Oc1ccccc1	TRPC6 inh -9.6 | TRPC4 sel inh 2 24% | TRPC4 spec inactive | HEK293 MPD ctr 2-1 inactive | HEK293 MPD ctr-1 inactive | TRPC6 block conf 69% | TRPC6 act confirm inactive
CCN(CC)C(=O)C1CCCN(C(=O)CCn2nnnc2CN2CCOCC2)C1 (stereo not given)	none
CN(C)CCCNc1oc(-c2ccccc2)nc1C#N	none
CCn1ncc(C2=NOC(C(=O)NCC(C)C)C2)c1C (stereo not given)	none
N#CC1(NC(=O)COC(=O)c2cccc(-n3cnnn3)c2)CCCCC1	none
O=C(Cc1ccc([N+](=O)[O-])cc1)Nc1ccc2c(c1)CCC2	TRPC6 inh -5.2 | HEK293 MPD ctr-2 inactive | HEK293 MPD ctr 2-2 inactive | TRPC4 ctr mod inactive | TRPC4/MOR inh 2 inactive | TRPC6 block conf inactive | TRPC6 act confirm inactive
CSc1cccc(CN2CCC(n3nccc3NC(=O)C3CC3)CC2)c1	none
Cn1c(CNc2ccc(Cl)cc2)nnc1SCCN1CCCCC1	TRPC6 inh -5.14 | HEK293 MPD ctr-2 inactive | HEK293 MPD ctr 2-2 inactive | TRPC4 ctr mod 17.5% | TRPC4/MOR inh 2 38.0% | TRPC6 block conf inactive | TRPC6 act confirm inactive
CCNC(=O)NC1c2ccccc2CSc2ccccc21 (stereo not given)	none
CCCCCn1c2c(c(=N)c3ccccc31)CCC2	TRPC6 inh -8.1, TRPC4 inh -8 | TRPC4 sel inh 2 56% | TRPC4 spec -26% | HEK293 MPD ctr 2-1 20% | HEK293 MPD ctr-1 -388% | TRPC6 block conf 71% | TRPC6 act confirm inactive
Cc1nn(Cc2noc(C(=O)NCc3ccccn3)n2)c(C)c1Br	none
CCCCNC(=O)c1cc2c(=O)n3cccc(C)c3nc2n(Cc2ccncc2)c1=N	TRPC6 inh -6.7 | TRPC4 sel inh 2 inactive | TRPC4 spec -20% | HEK293 MPD ctr 2-1 inactive | HEK293 MPD ctr-1 -341% | TRPC6 block conf inactive | TRPC6 act confirm inactive
NCCOc1ccc(C23CC4CC(CC(C4)C2)C3)cc1	none
Cc1cc2oc3cc(NCCC4CCCN4C)ccc3c(=O)c2cc1C (stereo not given)	TRPC6 inh -5.9 | HEK293 MPD ctr-2 inactive | HEK293 MPD ctr 2-2 84% | TRPC4 ctr mod -11% | TRPC4/MOR inh 2 76% | TRPC6 block conf 50% | TRPC6 act confirm inactive
Cc1cc(Cl)ccc1OCC(=O)N/N=C1\CC2C=CCC12 (stereo not given)	none
O=C1c2ccccc2-c2onc3c(N4CCN(CCO)CC4)cc(N4CCN(C(=O)c5ccco5)CC4)c1c23	TRPC6 inh -7 | TRPC4 sel inh 2 inactive | TRPC4 spec -47% | HEK293 MPD ctr 2-1 inactive | HEK293 MPD ctr-1 -608% | TRPC6 block conf inactive | TRPC6 act confirm inactive
CC(=O)NNC(=S)NC(=O)C(c1ccccc1)c1ccccc1	none
COc1cc2c(c(OC)c1OC)-c1c(cc3c(c1OC)OCO3)[C@@H](OC(C)=O)[C@H](C)[C@H](C)C2	none
Clc1ccc(CNC2CCN(Cc3ccccc3)CC2)cc1	TRPC6 inh -6.01 | HEK293 MPD ctr-2 inactive | HEK293 MPD ctr 2-2 inactive | TRPC4 ctr mod inactive | TRPC4/MOR inh 2 55.0% | TRPC6 block conf inactive
Cc1nc2ccccc2c2oc(C(=O)N3CC(C)CC(C)C3)cc12 (stereo not given)	none
CC(C)OC(=O)c1cccnc1SCc1cc(=O)n2ccccc2n1	TRPC6 inh -6 | HEK293 MPD ctr-2 inactive | HEK293 MPD ctr 2-2 inactive | TRPC4 ctr mod inactive | TRPC4/MOR inh 2 inactive | TRPC6 block conf inactive
COP(=O)(OC)c1nc(-c2cccc3ccccc23)oc1N1CCCCC1	none
COc1ccc(OC)c(Nc2cc(C(=O)NCCCN3CCOCC3)c3ccccc3n2)c1	TRPC6 inh -5.5 | HEK293 MPD ctr-2 inactive | HEK293 MPD ctr 2-2 inactive | TRPC4 ctr mod inactive | TRPC4/MOR inh 2 45% | TRPC6 block conf inactive | TRPC6 act confirm inactive
Cc1ccc(-c2nc(N3CCN(C)CC3)c3ccccc3n2)cc1	TRPC6 inh -9.01 | TRPC4 sel inh 2 inactive | TRPC4 spec -20.6% | HEK293 MPD ctr 2-1 inactive | HEK293 MPD ctr-1 -360.5% | TRPC6 block conf inactive | TRPC6 act confirm inactive
